Bioassay records as filed in PubChem.
M1 PAM parental: nonselective activator or artifact in parental CHO-K1 calcium assay; ATP EC20, Fluo-8 calcium fluorescence; 0% at ATP EC20, 100% at ATP max; activation, % at 3 µM; 360,000 tested, 0.02% active;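 active = activation above the run cutoff, the mean activation of all test compounds plus 3 SD, cut at about 40% in these data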;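 also: peak over basal fluorescence ratio in a 140 s read after ATP addition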
OX1R antag-1: antagonists of human orexin 1 receptor (OX1R); inhibition, % at 6.6 µM; AID 485270; OX1R-expressing cells, FRET antagonist read-out; 330,000 tested, 1.8% active; in the data active = inhibition mostly above about 38%, no sharp cut-off; inactive = mostly below about 40%
Target sequence (O43613 whole entry, looked up): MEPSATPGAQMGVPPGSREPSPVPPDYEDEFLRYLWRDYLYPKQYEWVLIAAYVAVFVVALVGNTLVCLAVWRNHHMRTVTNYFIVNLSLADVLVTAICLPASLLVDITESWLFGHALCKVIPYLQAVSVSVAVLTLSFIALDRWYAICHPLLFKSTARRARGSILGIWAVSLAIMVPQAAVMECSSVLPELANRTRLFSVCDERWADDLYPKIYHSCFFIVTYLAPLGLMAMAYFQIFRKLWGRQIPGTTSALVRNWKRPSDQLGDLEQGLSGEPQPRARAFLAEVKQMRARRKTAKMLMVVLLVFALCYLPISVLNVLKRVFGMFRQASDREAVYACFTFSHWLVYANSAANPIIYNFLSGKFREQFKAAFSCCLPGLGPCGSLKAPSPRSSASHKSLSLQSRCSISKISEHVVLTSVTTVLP
CHO parental Ca: counter-screen: ATP calcium response change in parental CHO cells. 330,000 tested, 0.63% active. parental CHO-K1, ATP-induced calcium, Fluo-8 fluorescence. AID 463079. inhibition, % at 5.6 µM;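 active = inhibition above that plate's mean sample inhibition plus 3 SD, cut at about 26% in these data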
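Test system: parental CHO cells; detection: calcium-sensitive Fluo-8 fluorescence; evaluation: percent inhibition of calcium signal; also added: ATP as calcium-mobilizing challenge; repeats: one well per compound; control set: ATP-challenged DMSO wells low, unchallenged DMSO wells high; compound: single nominal dose of 5.6 µM per compound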
CHO-K1 Ca ag: M1 agonist counterscreen hit in parental CHO-K1 cells; AID 602248; Fluo-8 calcium fluorescence; scaled to maximal ATP response, vehicle zero; 360,000 tested, 0.48% active; activation, % at 3 µM; in the data active = activation above about 15%;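 also: untransfected CHO-K1 host cells lacking M1 receptor as counterscreen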
OX1R antag-2: antagonists of human orexin 1 receptor; O43613; CHO/OX1R cells, Fluo-8 calcium fluorescence, orexin A; inhibition, % at 5 µM; 330,000 tested, 0.43% active;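 active = inhibition above its plate's threshold, mean inhibition of all tested compounds on the plate plus 3 SD, cut at about 37% in these data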
CHO-K1 Ca antag: counter-screen for M1 antagonists: effect in parental CHO-K1 cells. ATP-induced calcium, Fluo-8 fluorescence. inhibition, % at 3 µM. 360,000 tested, 0.6% active. AID 602250;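 active = inhibition above a per-plate cutoff, the plate's mean sample inhibition plus 3 SD, cut at about 24% in these data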
Of the large screens only hits and unclear results are named; the others gave an inactive call. Only some compounds are listed: those with a hit (about 2.9% of all), similar ones and a draw of the others.

CCOc1ccccc1C(=O)OC(C)C(=O)Nc1ccc(S(=O)(=O)N2CCCC2)cc1 (stereo not drawn)	CHO-K1 Ca antag 25
CC(OC(=O)CCCOc1ccccc1)C(=O)NC(N)=O (stereo not drawn)	CHO-K1 Ca antag 28.4
COc1cc(/C=C/c2ccc3cccc(OC)c3n2)c(OC(C)=O)c([N+](=O)[O-])c1	OX1R antag-1 59.0
CCOc1ccc(OCCSc2nc3ccccc3[nH]2)cc1	none
CCOc1ccc2nc(SCC(=O)c3ccccc3)sc2c1	none
O=C(NNC(=O)c1cc(-c2ccncc2)nc2ccccc12)Nc1ccc(F)cc1	none
CCN(CC)CCCN(Cc1cc2cc3c(cc2[nH]c1=O)OCO3)C(=S)NCCCOC	CHO-K1 Ca antag 24.3
Cn1c(=O)c(C(=O)COC(=O)c2cc(C3CC3)nc3ccccc23)c(N)n(Cc2ccccc2)c1=O	none (no result: M1 PAM parental, CHO-K1 Ca ag, CHO-K1 Ca antag)
Cc1c(-c2ccn[nH]2)cc(NC(=O)c2ccc(Cl)cc2)c(=O)n1N	none
O=C(C1COc2ccccc2O1)N1CCN(c2ccccc2)CC1 (stereo not drawn)	CHO-K1 Ca antag 52.5
Cc1ccc(S(=O)(=O)N(C)/N=C/c2ccc(C(=O)O)cc2)cc1	none
COc1cc(/C=C2\SC(=Nc3ccc(Cl)c(C(=O)O)c3)NC2=O)c(Br)c(Br)c1O	CHO-K1 Ca ag 42, CHO-K1 Ca antag 27 (no result: OX1R antag-1, CHO parental Ca, OX1R antag-2)
CSc1cccc(NC(=O)/C=C/c2ccccc2)c1	none
CN(C)c1ccc(NC(=O)CSc2nnc(-c3cccs3)n2Cc2ccco2)cc1	OX1R antag-1 47
CC1(C(=O)Nc2ccc3c(c2)OCCO3)CCC(=O)N1CC(F)(F)F (stereo not drawn)	none (no result: OX1R antag-1, CHO parental Ca, OX1R antag-2)
COc1cccc2sc(Nc3nnc(-c4ccccc4Cl)o3)nc12	CHO-K1 Ca antag 29.4
CC(C)Cn1c(N)c(C(=O)COC(=O)/C=C/c2ccccc2)c(=O)n(C)c1=O	CHO parental Ca 78, CHO-K1 Ca antag 28
C=CCSc1cc(C)nc2c(-c3ccccc3)cnn12	none
COc1cc(/C=C2\SC(=Nc3ccccc3)NC2=O)cc(Cl)c1O	OX1R antag-1 49, CHO parental Ca 39, CHO-K1 Ca ag 38, OX1R antag-2 61, CHO-K1 Ca antag 32
O=C(c1ccc(NC2=NC3CS(=O)(=O)CC3S2)cc1)N(CCO)Cc1ccccc1 (stereo not drawn)	CHO-K1 Ca antag 36.5
OCCNCc1c(OCc2ccc(Cl)cc2)ccc2ccccc12	CHO-K1 Ca ag 23.7
Brc1ccc(-c2nn3c(-c4ccco4)nnc3s2)o1	CHO-K1 Ca antag 25
COc1ccccc1Cn1c(=S)[nH]c2cc(C(=O)N3CCC(C(N)=O)CC3)ccc2c1=O	none
CCOc1ccc(N(C)c2ccc(/C=C3/SC(=S)NC3=O)cc2)cc1	CHO parental Ca 26.4, OX1R antag-2 33.1
Cc1c(Cl)cccc1NC(=O)CSc1ncnc2c1cnn2CCc1ccccc1	none
N#Cc1ccccc1NC(=O)CSc1nnc(-c2ccccc2O)n1-c1ccccc1	OX1R antag-1 43
COc1ccc(NS(=O)(=O)c2ccc(Cl)c(NC(=O)c3ccccc3F)c2)cc1	OX1R antag-1 49
O=S(=O)(c1cccc(Br)c1)N1CCN(c2ncnc3scc(-c4ccccc4)c23)CC1	none (no result: OX1R antag-1, CHO parental Ca, OX1R antag-2)
Cc1nc(SCc2nc3ccc(C(=O)c4ccccc4)cc3[nH]2)c2oc3ccccc3c2n1	none
CC1(C)Cc2c(sc3c2c(=O)n(-c2ccc(Cl)cc2)c(=O)n3CC(N)=O)CO1	none
O=C1C=C(Nc2ccc(F)cc2)c2ccccc2C1=O	OX1R antag-1 50
COc1ccc(NC(=O)Cn2c(=O)n(-c3ccc(CC(=O)NCc4ccco4)cc3)c(=O)c3ccccc32)cc1	none
Oc1ccccc1-c1nnc(COc2ccc(Cl)cc2Cl)o1	CHO-K1 Ca antag 44
CC(NS(=O)(=O)c1cc(C(F)(F)F)ccc1Cl)C(=O)N(C)C1CCN(C)CC1 (stereo not drawn)	none
Cc1ccc(NC(=O)CNc2ccccc2N2CCCC2=O)cc1S(=O)(=O)N1CCCCC1	none
COc1ccc(-n2ncc3c2CC(C)(C)CC3NC(=O)c2cn[nH]c2)cc1 (stereo not drawn)	none (no result: OX1R antag-1, CHO parental Ca, OX1R antag-2)
C=CCN(Cc1cccs1)C(=O)COc1ccc2c(c1)OCO2	none
Cc1cc(C)n(CCCNC(=O)C2CC(=O)N(Cc3ccccc3)C2)n1 (stereo not drawn)	none
COc1cc(/C=C2\CC/C(=C\c3ccc(OCCO)c(OC)c3)C2=O)ccc1OCCO	CHO-K1 Ca ag 31
O=C(NCCN1CCN(S(=O)(=O)c2ccc(F)cc2)CC1)C(=O)NCc1ccccc1	CHO-K1 Ca antag 24
O=C(CSc1nnc(-c2cccnc2)o1)N1CCCCC1	none
O=C(CCNC(=O)c1ccc(Br)cc1)NCCCN1CCCC1=O	none
CC(C)NS(=O)(=O)c1ccc(NC(=O)CCc2ccccc2)cc1	none
CCOC(=O)C1C(=O)C(=O)N(Cc2ccccc2)C1C(=O)OCC (stereo not drawn)	none (no result: OX1R antag-1, CHO parental Ca, OX1R antag-2)
Cc1noc(-c2ccccc2)c1NC(=O)Nc1ccccc1	none
COc1ccc2c(c1)CC=C1C2CCC2(C)C(=O)C(=NO)CC12 (stereo not drawn)	none (no result: OX1R antag-1, CHO parental Ca, OX1R antag-2)
Cc1cccc(Nc2nc(NCc3ccco3)c3ccccc3n2)c1	CHO parental Ca 74
CC1CCN(C(=O)N2c3ccccc3Sc3ccccc32)CC1	none
Cc1cccn2c(=O)c3cc(C(=O)NCc4cccnc4)c(=N)n(CC4CCCO4)c3nc12 (stereo not drawn)	OX1R antag-1 69.6
CCOC(=O)C1(Cc2ccccc2)CCN(Cc2cccc3c2OCO3)CC1	OX1R antag-1 71.9
Oc1ccccc1-c1cc(C(F)(F)C(F)F)nc(-c2ccccc2)n1	none
C=CCN1C(=O)c2ccc(C(=O)N(C)CC(=O)Nc3ccc(OCC)c(OCC)c3)cc2C1=O	CHO parental Ca 39.3
Cc1cc(C(F)F)n2nc(C(=O)Nc3sc4c(c3C(N)=O)CCC4)nc2n1	OX1R antag-1 57.4
COc1ccc(S(=O)(=O)N2CCN(CC(=O)Nc3sccc3C(N)=O)CC2)cc1OC	none
Cc1csc(NC(=O)CSc2nncn2C)n1	none
CC(C)n1nc(Cc2cccc3ccccc23)c(C#N)c1N	none
CC(NC(=O)NCCCC(=O)O)(C(F)(F)F)C(F)(F)F	CHO-K1 Ca antag 25
Cc1ccc(Cl)cc1NC(=S)N(Cc1ccccc1)Cc1cccnc1	none
Cc1ccc(C)c(S(=O)(=O)N2CCCCC2CCNC(=O)C(=O)NCc2ccco2)c1 (stereo not drawn)	OX1R antag-1 41
